Measurements: ChEMBL document CHEMBL4765370, “Design, synthesis, and biological evaluation of aryl piperazines with potential as antidiabetic agents via the stimulation of glucose uptake and inhibition of NADH:ubiquinone oxidoreductase” (Eur J Med Chem, 2020)

Tests used:
[1] = Tmax in C57 Black mouse plasma at 10 mg/kg, po; assay type: ADME, organism-based
Summary of the method: (§1)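 Male C57BL/6 mice (n = 3) dosed at 10 mg/kg by IV or oral (PO) route. Dosing solutions were formulated in 10% DMSO, 10% cremaphor and 80% saline. Compound levels were measured in plasma and tissues over time, and values are given as mean ± SEM.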

[2] = Cmax in C57 Black mouse plasma at 10 mg/kg, po; assay type: ADME, organism-based; parameters: route oral, dose 10 mg/kg
Summary of the method: (§2)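 Male C57BL/6 mice were given a single 10 mg/kg dose either intravenously or orally. The oral and IV solutions were formulated in 10% DMSO, 10% cremaphor and 80% saline. Concentrations in plasma and in the tissues collected were determined after dosing, with n = 3 per route. Values are given as mean ± SEM.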

[3] = AUCall in C57 Black mouse plasma at 10 mg/kg, po; assay type: ADME, organism-based; parameters: dose 10 mg/kg; summary of the method: as §2
[4] = Metabolic stability in human hepatocytes assessed as hepatic extraction ratio at 1 uM up to 120 mins by HPLC-MS/MS analysis; assay type: ADME, cell-based, Hepatocyte
Summary of the method: (§3)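 Cryopreserved hepatocytes (human or mouse) added to buffer containing compound at 1 µM; incubated at 37 °C up to 120 min, stopped with acetonitrile containing internal standard. Centrifuged supernatant analysed for parent compound by HPLC-MS/MS; n = 2. Half-life and intrinsic clearance (µL/min/10^6 cells) derived; extraction ratio reported from these.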

[5] = Half life in mouse hepatocytes at 1 uM up to 120 mins by HPLC-MS/MS analysis; assay type: ADME, cell-based, Hepatocyte
[6] = AUCinfinity in C57 Black mouse liver at 10 mg/kg, po; assay type: ADME, organism-based; parameters: time infinity, route oral, dose 10 mg/kg; summary of the method: as §2
[7] = AUCall in C57 Black mouse kidney at 10 mg/kg, iv; assay type: ADME, organism-based; parameters: dose 10 mg/kg; summary of the method: as §2
[8] = Stability in human plasma assessed as parent compound remaining at 1 uM after 2 hrs by HPC-MS/MS analysis; assay type: ADME, cell-free; settings: read-out: Stabilty
Summary of the method: (§4)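 Buffer containing test compound at 1 µM was mixed with human or mouse blood plasma and incubated at 37 °C for 60–120 min. Parent compound remaining gave the plasma half-life and the percentage stable at 2 h.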

[9] = AUCall in C57 Black mouse brain at 10 mg/kg, iv; assay type: ADME, organism-based; parameters: dose 10 mg/kg; summary of the method: as §2
[10] = AUCinfinity in C57 Black mouse plasma at 10 mg/kg, iv; assay type: ADME, organism-based; parameters: route intravenous, time infinity, dose 10 mg/kg; settings: in vivo; summary of the method: as §2
[11] = AUClast in C57 Black mouse spleen at 10 mg/kg, iv; assay type: ADME, organism-based; parameters: time 0 - last, route intravenous, dose 10 mg/kg; summary of the method: as §2
[12] = Tmax in C57 Black mouse brain at 10 mg/kg, iv; assay type: ADME, organism-based; summary of the method: as §1
[13] = AUClast in C57 Black mouse plasma at 10 mg/kg, iv; assay type: ADME, organism-based; parameters: route intravenous, time 0 - last, dose 10 mg/kg; summary of the method: as §2
CYP2C9 = CYP2C9 (Homo sapiens, UniProt P11712); test: Inhibition of human CYP2C9 using fluorogenic substrate incubated for 60 mins in presence of NADPH by fluorescence assay relative to control; assay type: ADME; settings: probe fluorogenic substrate
Summary of the method: (§5)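 Baculosomes each expressing a single cDNA-derived human P450 isozyme were incubated with compound at 10 µM, a fluorogenic substrate and NADPH. Incubation was at 37 °C for at least 60 min before fluorescence was read, n = 3.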

[14] = Half life in C57 Black mouse plasma at 10 mg/kg, iv; assay type: ADME, organism-based; summary of the method: as §1
[15] = AUCall in C57 Black mouse brain at 10 mg/kg, po; assay type: ADME, organism-based; parameters: dose 10 mg/kg; summary of the method: as §2
[16] = AUCinfinity in C57 Black mouse kidney at 10 mg/kg, iv; assay type: ADME, organism-based; parameters: route intravenous, time infinity, dose 10 mg/kg; summary of the method: as §2
[17] = Half life in human plasma at 1 uM after 60 to 120 mins by HPLC-MS/MS analysis; assay type: ADME, cell-free; settings: time 60-120 min; summary of the method: as §4
[18] = Cmax in C57 Black mouse kidney at 10 mg/kg, po; assay type: ADME, organism-based; parameters: route oral, dose 10 mg/kg; summary of the method: as §2
[19] = Intrinsic clearance in human hepatocytes at 1 uM up to 120 mins by HPLC-MS/MS analysis; assay type: ADME, cell-based, Hepatocyte; settings: 2 h
[20] = Toxicity in C57BL/6 mouse at 10 mg/kg, iv or po; assay type: organism-based; settings: in vivo
[21] = Half life in C57 Black mouse kidney at 10 mg/kg, iv; assay type: ADME, organism-based; summary of the method: as §1
[22] = Protein binding human serum at 1 uM after 60 to 120 mins by HPLC-MS/MS analysis; assay type: ADME, cell-free; settings: time 60-120 min, read-out: PB (converted)
[23] = Volume of distribution in C57 Black mouse brain at 10 mg/kg, iv; assay type: ADME, organism-based; summary of the method: as §1
[24] = AUCall in C57 Black mouse muscle at 10 mg/kg, iv; assay type: ADME, organism-based, Muscle tissue; parameters: dose 10 mg/kg; summary of the method: as §2
[25] = Tmax in C57 Black mouse liver at 10 mg/kg, iv; assay type: ADME, organism-based; summary of the method: as §1
[26] = Cmax in C57 Black mouse muscle at 10 mg/kg, iv; assay type: ADME, organism-based, Muscle tissue; parameters: route intravenous, dose 10 mg/kg; summary of the method: as §2
[27] = Intrinsic clearance in mouse hepatocytes at 1 uM up to 120 mins by HPLC-MS/MS analysis; assay type: ADME, cell-based, Hepatocyte; settings: 2 h
[28] = Cmax in C57 Black mouse spleen at 10 mg/kg, po; assay type: ADME, organism-based; parameters: route oral, dose 10 mg/kg; summary of the method: as §2
[29] = AUClast in C57 Black mouse brain at 10 mg/kg, iv; assay type: ADME, organism-based; parameters: time 0 - last, route intravenous, dose 10 mg/kg; summary of the method: as §2
[30] = Bioavailability in C57 Black mouse at 10 mg/kg, iv or po; settings: in vivo
[31] = Cmax in C57 Black mouse spleen at 10 mg/kg, iv; assay type: ADME, organism-based; parameters: route intravenous, dose 10 mg/kg; summary of the method: as §2
[32] = Tmax in C57 Black mouse kidney at 10 mg/kg, po; assay type: ADME, organism-based; summary of the method: as §1
[33] = Clearance in C57 Black mouse assessed as liver blood flow at 10 mg/kg, iv or po; assay type: ADME, organism-based; settings: in vivo
[34] = Half life in C57 Black mouse muscle at 10 mg/kg, iv; assay type: ADME, organism-based, Muscle tissue; summary of the method: as §1
CYP3A4 = CYP3A4 (Homo sapiens, UniProt P08684); test: Inhibition of human CYP3A4 using fluorogenic substrate incubated for 60 mins in presence of NADPH by fluorescence assay relative to control; assay type: ADME; settings: probe fluorogenic substrate; summary of the method: as §5
[35] = AUCinfinity in C57 Black mouse plasma at 10 mg/kg, po; assay type: ADME, organism-based; parameters: route oral, time infinity, dose 10 mg/kg; summary of the method: as §2
[36] = Half life in C57 Black mouse brain at 10 mg/kg, iv; assay type: ADME, organism-based; summary of the method: as §2
[37] = Metabolic stability in mouse hepatocytes assessed as hepatic extraction ratio at 1 uM up to 120 mins by HPLC-MS/MS analysis; assay type: ADME, cell-based, Hepatocyte; summary of the method: as §3
[38] = Volume of distribution in C57 Black mouse plasma at 10 mg/kg, iv; assay type: ADME, organism-based; summary of the method: as §1
[39] = Half life in C57 Black mouse brain at 10 mg/kg, po; assay type: ADME, organism-based; summary of the method: as §2

Chain of CYP3A4 (P08684 whole entry): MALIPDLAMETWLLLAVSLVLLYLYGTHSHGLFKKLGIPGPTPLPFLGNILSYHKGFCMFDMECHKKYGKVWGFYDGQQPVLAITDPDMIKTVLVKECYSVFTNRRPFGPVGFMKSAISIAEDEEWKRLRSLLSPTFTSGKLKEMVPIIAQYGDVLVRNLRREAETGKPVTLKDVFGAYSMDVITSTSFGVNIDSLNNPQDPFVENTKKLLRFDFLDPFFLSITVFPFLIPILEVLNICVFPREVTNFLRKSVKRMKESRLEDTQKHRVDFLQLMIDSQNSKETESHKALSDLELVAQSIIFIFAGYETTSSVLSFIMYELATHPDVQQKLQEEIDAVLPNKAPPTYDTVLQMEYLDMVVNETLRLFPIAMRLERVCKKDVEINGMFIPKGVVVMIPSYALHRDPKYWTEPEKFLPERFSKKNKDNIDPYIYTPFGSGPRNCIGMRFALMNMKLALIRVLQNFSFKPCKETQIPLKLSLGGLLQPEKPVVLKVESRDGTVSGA
Chain of CYP2C9 (P11712 whole entry): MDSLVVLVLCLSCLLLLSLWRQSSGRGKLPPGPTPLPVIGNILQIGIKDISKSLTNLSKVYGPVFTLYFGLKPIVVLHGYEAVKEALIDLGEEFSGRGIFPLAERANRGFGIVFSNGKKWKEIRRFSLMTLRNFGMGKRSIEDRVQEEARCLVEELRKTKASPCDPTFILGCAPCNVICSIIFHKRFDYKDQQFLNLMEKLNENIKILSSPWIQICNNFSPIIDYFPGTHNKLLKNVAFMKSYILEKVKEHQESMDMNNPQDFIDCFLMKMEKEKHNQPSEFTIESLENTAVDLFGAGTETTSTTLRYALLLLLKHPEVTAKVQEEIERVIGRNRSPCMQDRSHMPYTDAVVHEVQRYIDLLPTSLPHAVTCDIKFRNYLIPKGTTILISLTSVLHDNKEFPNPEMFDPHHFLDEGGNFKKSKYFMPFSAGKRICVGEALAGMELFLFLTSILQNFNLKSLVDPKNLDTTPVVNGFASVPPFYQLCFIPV

Tmax [1]: 15 min
Cmax [2]: 787 ng/mL
AUC [3]: 520 ng·h/mL
hepatic extraction ratio at 2 h, 1 µM [4]: 0.98
half-life at 1 µM [5]: 126 min
AUC(0-inf) [6]: 4090 ng·h/mL
AUC [7]: 320 ng·h/mL
remaining at 2 h, 1 µM [8]: 80%
AUC [9]: 246 ng·h/mL
AUC [10]: 244 ng·h/mL
AUC(0-t) [11]: 463 ng·h/mL
Tmax [12]: 1.8 min
AUC(0-t) [13]: 240 ng·h/mL
inhibition at 1 h (CYP2C9): 74.2%
half-life [14]: 27 min
AUC [15]: 763 ng·h/mL
AUC(0-inf) [16]: 348 ng·h/mL
half-life at 1 µM [17]: 808 min
Cmax [18]: 1640 ng/mL
CLH [19]: 346 µL/min
half-life [21]: 45.6 min
fraction unbound at 1 µM [22]: 0.0052
Vd [23]: 1.83 L/kg
AUC [24]: 77.3 ng·h/mL
Tmax [25]: 1.8 min
Cmax [26]: 165 ng/mL
CLH [27]: 8 µL/min
Cmax [28]: 1100 ng/mL
AUC(0-t) [29]: 246 ng·h/mL
Bioavailability [30]: 21.4%
Cmax [31]: 587 ng/mL
Tmax [32]: 15 min
clearance [33]: 90 mL/min/kg
half-life [34]: 31.2 min
inhibition at 1 h (CYP3A4): 80.2%
AUC(0-inf) [35]: 523 ng·h/mL
half-life [36]: 30 min
hepatic extraction ratio at 2 h, 1 µM [37]: 0.48
Vd [38]: 1.69 L/kg
half-life [39]: 27.6 min
Structure (SMILES): O=C(CCCc1cccs1)N1CCN(c2ccc(C(F)(F)F)cc2)CC1
Activity [20]: Non-Toxic
